Measured values as given in article PMC3085951 (Journal of controlled release : official journal of the …, 2011).
Peptide text beside a SMILES is read from it.

Molecular target: MT1-160p (Homo sapiens, UniProt P50281)
Assay: Phage ELISA, apparent Kd of phage-displayed peptide with MT1-160p
Format: binding
How it was run: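 MT1-160p (MT1-MMP residues 160–174) coated at 100 µg/ml in carbonate buffer pH 9.6, 4°C overnight, then blocked with 1% BSA/PBS. Selected phages bound 2 h at 37°C, then PBST washes. Mouse anti-M13 (1:1000) 1 h at 37°C, then HRP goat anti-mouse (1:2500). TMB 30 min at 37°C in the dark, stopped with 2 M H2SO4, A450. Coated wells without phage served as blanks.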

CC(C)C[C@H](NC(=O)[C@H](Cc1ccccc1)NC(=O)[C@@H](NC(=O)[C@H](CCCCN)NC(=O)[C@@H](NC(=O)[C@H](CC(N)=O)NC(=O)[C@H](Cc1c[nH]cn1)NC(=O)[C@H](CC(C)C)NC(=O)[C@H](Cc1c[nH]cn1)NC(=O)[C@H](CCCCN)NC(=O)[C@H](Cc1c[nH]c2ccccc12)NC(=O)[C@@H](N)Cc1c[nH]cn1)[C@@H](C)O)[C@@H](C)O)C(=O)O [MT1-AF7p] (H-HWKHLHNTKTFL-OH)
Kd: 0.075 nM
